Reference: article PMC3048907 (Journal of medicinal chemistry, 2011)
Values belong to the molecule of their own block, whether it stands above or below them.

Assays:
KB-VIN versus KB = settings: P-gp overexpressing MDR tumor cell line vs non-MDR; cited from earlier work
human tumor cell lines = assay: Antiproliferative activity across the human tumor cell line panel; format: cell-based
How it was run: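 Cells kept in RPMI-1640 with 25 mM HEPES, 0.25% bicarbonate, 10% FBS and 100 μg/mL kanamycin; trypsinized, seeded at 1500–7500 cells/well. Test compound added from DMSO stock diluted in medium (DMSO ≤0.5% v/v). After 3 days, cells fixed in cold 50% TCA, stained with 0.4% sulforhodamine B, A562 read. GI50 = 50% growth reduction vs untreated; mean of ≥3 determinations.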

[1] = system: KB-VIN (MDR line overexpressing P-glycoprotein); assay: Antiproliferative activity assay; format: cell-based, human; settings: SRB assay, three days in culture; NA = not active, 20 μg/mL did not reach 50% inhibition
tubulin = assay: Tubulin assembly assay; format: biochemical; settings: 10 μM tubulin, 20 min at 30 °C, highest concentration evaluated 40 μM
[2] = system: A549 cells (microtubules and spindles); assay: Immunofluorescence staining of tubulin; format: cell-based, human; settings: for microtubules (α-tubulin immunofluorescence) / mitotic spindles (α-tubulin immunofluorescence): A549, 24 h, 0.1 nM 21, 100 nM colchicine, 1.5 nM pacritaxel, 500 nM doxorubicin; for concentration at which antimicrotubule activity was seen: within 24 hr
KB-VIN cells = assay: Verapamil reversal experiments; format: cell-based, human; settings: for effect of verapamil co-treatment on cytotoxic activity (MDR-selectivity): co-treatment with verapamil 1 μg/mL

GI50 KB-VIN [1]: active
SMILES: CC1=C(O)C(C)(C)c2oc(-c3ccccc3)cc(=O)c2C1=O [Compound 1, desmosdumotin B]
selectivity index [collateral sensitivity (CS), activity ratio of MDR line versus non-MDR line] (KB-VIN versus KB): greater than 20
activity against all non-MDR tumor cells (human tumor cell lines): non-active

Inhibition of tubulin assembly IC50 ± SD (tubulin): inactive
IC50 (tubulin; read-out: Inhibition of tubulin assembly IC50 ± SD): > 40 µM
GI50 KB-VIN [1]: active
SMILES: CCC1=C(O)c2c(oc(-c3ccccc3)cc2=O)C(CC)(CC)C1=O [Compound 2]
activity against all non-MDR tumor cells (human tumor cell lines): non-active

Inhibition of tubulin assembly IC50 ± SD (tubulin): Not obtainable ^c
SMILES: CCC1=C(O)c2c(oc(-c3ccc4ccccc4c3)cc2=O)C(CC)(CC)C1=O [Compound 11, 2-(Naphthalen-2′-yl)-6,8,8-triethyldesmosdumotin B]

SMILES: CCC1=C(O)c2c(oc(-c3csc4ccccc34)cc2=O)C(CC)(CC)C1=O [Compound 21, 2-(Benzo[b]thiophen-3′-yl)-6,8,8-triethyldesmosdumotin B]
microtubules (α-tubulin immunofluorescence) [2]: undetectable
mitotic spindles (α-tubulin immunofluorescence) [2]: undetectable
fold lower concentration than colchicine for antimicrotubule activity ([2]; A549 cells, 24 hr): 1000 fold
concentration at which antimicrotubule activity was seen ([2]; A549 cells): 0.1 nM

SMILES: CCC1=C(O)c2c(oc(-c3csc4ccc(Br)cc34)cc2=O)C(CC)(CC)C1=O [Compound 24, 2-(5′-Bromobenzo[b]thiophen-3′-yl)-6,8,8-triethyldesmosdumotin B]
effect of verapamil co-treatment on cytotoxic activity (MDR-selectivity) (KB-VIN cells): partially reversed

SMILES: CCC1=C(O)c2c(oc(-c3cccc4ccsc34)cc2=O)C(CC)(CC)C1=O [Compound 27, 2-(Benzo[b]thiophen-7′-yl)-6,8,8-triethyldesmosdumotin B]
effect of verapamil co-treatment on cytotoxic activity (MDR-selectivity) (KB-VIN cells): partially reversed

SMILES: COc1cc2c(c(OC)c1OC)-c1ccc(OC)c(=O)cc1[C@@H](NC(C)=O)CC2 [colchicine]
microtubules (α-tubulin immunofluorescence) [2]: undetectable
mitotic spindles (α-tubulin immunofluorescence) [2]: undetectable
concentration at which antimicrotubule activity was seen ([2]; A549 cells): 100 nM

SMILES: COc1cccc2c1C(=O)c1c(O)c3c(c(O)c1C2=O)C[C@@](O)(C(=O)CO)C[C@@H]3O[C@H]1C[C@H](N)[C@H](O)[C@H](C)O1 [doxorubicine]
microtubules (α-tubulin immunofluorescence) [2]: detectable
mitotic spindles (α-tubulin immunofluorescence) [2]: undetectable

SMILES: CC(=O)O[C@H]1C(=O)[C@@]2(C)[C@H]([C@H](OC(=O)c3ccccc3)[C@]3(O)C[C@H](OC(=O)[C@H](O)[C@@H](NC(=O)c4ccccc4)c4ccccc4)C(C)=C1C3(C)C)[C@]1(OC(C)=O)CO[C@@H]1C[C@@H]2O [pacritaxel]
microtubules (α-tubulin immunofluorescence) [2]: detectable
mitotic spindles (α-tubulin immunofluorescence) [2]: clearly seen

SMILES: COc1ccc(CCN(C)CCCC(C#N)(c2ccc(OC)c(OC)c2)C(C)C)cc1OC (stereo not shown) [verapamil]
effect of verapamil alone on replication of KB-VIN cells (KB-VIN cells; verapamil 1 μg/mL): no effect
